Experimental data as given in ChEMBL document CHEMBL3585265, “Bacteria-Derived Compatible Solutes Ectoine and 5α-Hydroxyectoine Act as Intestinal Barrier Stabilizers to Ameliorate Experimental Inflammatory Bowel Disease” (J Nat Prod, 2015).
Calls of active or inactive are those of the source. No cut-off for these calls is given here.

How the values were obtained:
[1] = system: Rattus norvegicus; assay: Anti-colitis activity in Wistar rat assessed as suppression of TNBS-induced body weight reduction at 300 mg/kg, po qd administered for 1 week starting 48 hrs post TNBS induction; type: functional, organism-based
How it was run: (§1)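 Adult male Wistar rats (150−200 g), fasted 36 h, received 0.25 mL 50% (v/v) ethanol containing 100 mg/kg TNBS, instilled 8 cm into colon under light ether. Oral dosing (water vehicle, 1 mL per 200 g) once daily for 1 week from 48 h; sacrifice 24 h after last dose. Body weight recorded before induction and before necropsy. Distal 8 cm colon weighed; mass index as mg/g body weight. n ≥ 6, mean ± SEM.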

[2] = system: Rattus norvegicus; assay: Anti-colitis activity in Wistar rat assessed as reduction of TNBS-induced colon mass index at 300 mg/kg, po qd administered for 1 week starting 48 hrs post TNBS induction; type: functional, organism-based; how it was run: as §1
[3] = system: Rattus norvegicus; assay: Anti-colitis activity in Wistar rat assessed as suppression of TNBS-induced reduction of colonic GSH level at 300 mg/kg, po qd administered for 1 week starting 48 hrs post TNBS induction by spectrophotometric analysis; type: functional, organism-based
How it was run: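 Colitis induced rectally with 100 mg/kg TNBS in 50% ethanol; oral dosing daily for 1 week from 48 h later. Colon homogenate (10% w/v, ice-cold water) deproteinized with ice-cold 5% sulfosalicylic acid, centrifuged 3000 rpm 20 min; supernatant used for spectrophotometric reduced glutathione estimation. n ≥ 6, mean ± SEM.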

[4] = system: Rattus norvegicus; assay: Toxicity in Wistar rat assessed as decrease in Hsp70 level at 300 mg/kg, po qd administered for 1 week starting 48 hrs post TNBS induction by ELISA; type: organism-based; conditions: in vivo
How it was run: (§2)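 TNBS colitis in male Wistar rats: 100 mg/kg TNBS in 0.25 mL 50% ethanol, instilled 8 cm into the colon after a 36 h fast. Oral dosing in 1 mL per 200 g rat. Rats were killed 24 h after the last dose. The distal 8 cm colon was rinsed in ice-cold saline and homogenized 10% (w/v) in ice-cold bidistilled water. Mean of ≥6 animals ± SEM.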

[5] = system: Rattus norvegicus; assay: Anti-colitis activity in Wistar rat assessed as suppression of TNBS-induced body weight reduction at 50 to 300 mg/kg, po qd administered for 1 week starting 48 hrs post TNBS induction; type: functional, organism-based
How it was run: (§3)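 Male Wistar rats (150–200 g) were fasted 36 h, then given 100 mg/kg TNBS in 0.25 mL 50% ethanol rectally under light ether, with the catheter tip 8 cm from the anus. Oral dosing was in 1 mL per 200 g rat. Rats were killed 24 h after the last dose. Body weight was taken before induction and before necropsy. Ulcer area in the distal 8 cm colon was measured planimetrically (cm2). Colon mass index is colon weight/body weight (mg/g). Mean of ≥6 animals ± SEM.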

[6] = system: Rattus norvegicus; assay: Anti-colitis activity in Wistar rat assessed as reduction of TNBS-induced ulcerative area at 50 to 300 mg/kg, po qd administered for 1 week starting 48 hrs post TNBS induction (reference value: 4.9 cm2); type: functional; how it was run: as §3
[7] = system: Rattus norvegicus; assay: Anti-colitis activity in Wistar rat assessed as reduction of TNBS-induced colon mass index at 50 mg/kg, po qd administered for 1 week starting 48 hrs post TNBS induction (reference value: 7.9 mg/g); type: functional; how it was run: as §3
[8] = system: Rattus norvegicus; assay: Anti-colitis activity in Wistar rat assessed as reduction of TNBS-induced myeloperoxidase activity at 50 mg/kg, po qd administered for 1 week starting 48 hrs post TNBS induction by spectrophotometric analysis; type: functional, organism-based; how it was run: as §2
[9] = system: Rattus norvegicus; assay: Anti-colitis activity in Wistar rat assessed as suppression of TNBS-induced reduction of colonic GSH level at 50 to 300 mg/kg, po qd administered for 1 week starting 48 hrs post TNBS induction by spectrophotometric analysis; type: functional, organism-based
How it was run: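 TNBS colitis in male Wistar rats: 100 mg/kg TNBS in 0.25 mL 50% ethanol given rectally. Colon was taken 24 h after the last oral dose and homogenized 10% (w/v) in ice-cold water. Homogenate was deproteinized with ice-cold 5% sulfosalicylic acid and spun at 3000 rpm for 20 min; GSH was read spectrophotometrically in the supernatant. Mean of ≥6 animals ± SEM.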

[10] = system: Rattus norvegicus; assay: Anti-colitis activity in Wistar rat assessed as suppression of TNBS-induced colonic TNF-alpha level at 50 to 100 mg/kg, po qd administered for 1 week starting 48 hrs post TNBS induction by ELISA; type: functional, organism-based; how it was run: as §2
[11] = system: Rattus norvegicus; assay: Anti-colitis activity in Wistar rat assessed as suppression of TNBS-induced colonic IL-1beta level at 50 to 100 mg/kg, po qd administered for 1 week starting 48 hrs post TNBS induction by ELISA; type: functional, organism-based; how it was run: as §2
[12] = system: Rattus norvegicus; assay: Anti-colitis activity in Wistar rat assessed as suppression of TNBS-induced fecal calprotectin level at 100 mg/kg, po qd administered for 1 week starting 48 hrs post TNBS induction by ELISA; type: functional, organism-based
How it was run: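 Feces were collected before sacrifice from 4 randomly chosen TNBS-colitis rats per group, suspended 1:10 in extraction buffer and incubated 90 min at room temperature. Calprotectin (S100A8/S100A9) was measured by ELISA, with samples incubated 90 min at room temperature. Samples were run in duplicate and medians taken.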

[13] = system: Rattus norvegicus; assay: Anti-colitis activity in Wistar rat assessed as reduction of TNBS-induced colon mass index at 100 mg/kg, po qd administered for 1 week starting 48 hrs post TNBS induction (reference value: 7.9 mg/g); type: functional; how it was run: as §3
[14] = system: Rattus norvegicus; assay: Anti-colitis activity in Wistar rat assessed as reduction of TNBS-induced myeloperoxidase activity at 100 mg/kg, po qd administered for 1 week starting 48 hrs post TNBS induction by spectrophotometric analysis; type: functional, organism-based
[15] = system: Rattus norvegicus; assay: Toxicity in Wistar rat assessed as effect on colonic GSH level at 100 mg/kg, po qd administered for 1 week by spectrophotometric analysis; type: organism-based, Colon; conditions: in vivo, 168 h
How it was run: (§4)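 Normal male Wistar rats (150–200 g) underwent the same rectal procedure with saline in place of TNBS. They received water or 100 mg/kg compound orally once daily for 1 week and were killed 24 h after the last dose. The distal 8 cm colon was weighed and homogenized 10% (w/v) in ice-cold bidistilled water. Body weight was taken before instillation and before necropsy.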

[16] = system: Rattus norvegicus; assay: Anti-colitis activity in Wistar rat assessed as suppression of TNBS-induced colonic TNF-alpha level at 50 to 300 mg/kg, po qd administered for 1 week starting 48 hrs post TNBS induction by ELISA; type: functional, organism-based
How it was run: (§5)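 TNBS/ethanol colitis in male Wistar rats, as described; oral once-daily treatment for 1 week beginning 48 h post-induction, sacrifice 24 h after final dose. Distal 8 cm colon excised, rinsed in ice-cold saline, homogenized 10% (w/v) in ice-cold bidistilled water; aliquot assayed for TNF-α and IL-1β by ELISA. At least 6 animals per group, mean ± SEM.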

[17] = system: Rattus norvegicus; assay: Anti-colitis activity in Wistar rat assessed as suppression of TNBS-induced colonic IL-1beta level at 50 to 300 mg/kg, po qd administered for 1 week starting 48 hrs post TNBS induction by ELISA; type: functional, organism-based; how it was run: as §5
[18] = system: Rattus norvegicus; assay: Toxicity in Wistar rat assessed as effect on colonic ICAM1 level at 100 mg/kg, po qd administered for 1 week by ELISA; type: organism-based, Colon; conditions: in vivo, 168 h; how it was run: as §4
[19] = system: Rattus norvegicus; assay: Toxicity in Wistar rat assessed as decrease in Hsp70 level at 100 mg/kg, po qd administered for 1 week by ELISA; type: organism-based; conditions: in vivo, 168 h; how it was run: as §4
[20] = system: Rattus norvegicus; assay: Toxicity in Wistar rat assessed as decrease in Hsp70 level at 50 to 300 mg/kg, po qd administered for 1 week starting 48 hrs post TNBS induction by ELISA; type: organism-based; conditions: in vivo; how it was run: as §2
[21] = system: Rattus norvegicus; assay: Toxicity in Wistar rat assessed as effect on body weight at 100 mg/kg, po qd administered for 1 week; type: organism-based; conditions: in vivo, 168 h; how it was run: as §4
[22] = system: Rattus norvegicus; assay: Toxicity in Wistar rat assessed as effect on colon mass index at 100 mg/kg, po qd administered for 1 week; type: organism-based; conditions: in vivo, 168 h; how it was run: as §4
[23] = system: Rattus norvegicus; assay: Toxicity in Wistar rat assessed as effect on myeloperoxidase activity at 100 mg/kg, po qd administered for 1 week by spectrophotometric analysis; type: organism-based; conditions: in vivo, 168 h; how it was run: as §4
[24] = system: Rattus norvegicus; assay: Toxicity in Wistar rat assessed as effect on TNF-alpha level at 100 mg/kg, po qd administered for 1 week by ELISA; type: organism-based; conditions: in vivo, 168 h; how it was run: as §4
[25] = system: Rattus norvegicus; assay: Toxicity in Wistar rat assessed as effect on IL-1beta level at 100 mg/kg, po qd administered for 1 week by ELISA; type: organism-based; conditions: in vivo, 168 h; how it was run: as §4

| SMILES | Activity [5] | Activity [6] [cm2] | Activity [9] | Activity [12] | Activity [15] | Activity [18] | Activity [19] | Activity [20] | Activity [21] | Activity [22] | Activity [23] | Activity [24] | Activity [25] | further results |
| --- | --- | --- | --- | --- | --- | --- | --- | --- | --- | --- | --- | --- | --- | --- |
| O=C(O)c1cc(/N=N/c2ccc(S(=O)(=O)Nc3ccccn3)cc2)ccc1O [SULFASALAZINE] |  |  |  |  |  |  |  |  |  |  |  |  |  | Activity [1]: Active; Activity [2]: Active; Activity [3]: inactive; Activity [4]: Toxic |
| CC1=N[C@H](C(=O)O)[C@@H](O)CN1 | Active | 1.3 | inactive | Active |  |  |  |  |  |  |  |  |  | Activity [7]: 4 mg/g; Activity [8]: Active; Activity [10]: Active; Activity [11]: Active |
| CC1=N[C@H](C(=O)O)CCN1 | Active | 1.2 | inactive | Active | Non-toxic | Non-toxic | Toxic | Toxic | Non-toxic | Non-toxic | Non-toxic | Non-toxic | Non-toxic | Activity [13]: 4.3 mg/g; Activity [14]: Active; Activity [16]: Active; Activity [17]: Active |
| CC1=NC[C@H](O)[C@@H](C(=O)O)N1 |  |  |  |  | Non-toxic | Non-toxic | Toxic | Toxic | Non-toxic | Non-toxic | Non-toxic | Non-toxic | Non-toxic |  |
